Experimental data as given in article PMC8920403 (Drug Delivery, 2022).

Key:
VEGF-A = assay: ELISA of VEGF-A in cornea of alkali burn CNV mice; type: in vivo, BALB/c mice; details: dexamethasone eye drops, days 3 and 7, P < 0.05
Method in brief: (§1)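 Alkali-burn CNV mice (0.1 M NaOH, 20 s) were given saline, test-compound lipid carrier or dexamethasone drops, 5 μL twice daily. On days 3 and 7, five mice per group were killed. Corneas were weighed, frozen at −80 °C, thawed at 4 °C for 0.5 h and minced. Tissue was extracted in 100 μL RIPA on ice for 1.5 h and spun at 12,000 rpm, 4 °C, 5 min. ELISA absorbance was read at 450 nm and normalised to BCA total protein. Mean ± SD; one-way ANOVA, with t test for pairs.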

PDGF-AB = assay: ELISA of PDGF-AB in cornea of alkali burn CNV mice; type: in vivo, BALB/c mice; details: dexamethasone eye drops, days 3 and 7, P < 0.05
Method in brief: as §1

[1] = Ocular pharmacokinetics in rabbit eyes; type: in vivo, New Zealand White rabbits; details: after single topical administration; limit of quantitation 0.01 μg/mL
Method in brief: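 Forty-two male New Zealand White rabbits (2.0–2.5 kg) were split into lipid-carrier and suspension groups. Each received a single 50 μL instillation into the lower conjunctival sac of both eyes, with lids held closed for 15 s. At preset times, rabbits were killed with i.v. 4% phenobarbital sodium via the marginal ear vein. After a saline rinse of the ocular surface, aqueous humour was drawn at the limbus with a 26-G needle.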

endothelial cells = details: at a dose of 7.5 µg/mL (0.1–100 µg/mL studied); ref Thiele et al., 2013; cited from earlier work
experimental CNV = details: oral administration, dose-dependent; ref Seo et al., 2012; cited from earlier work
[2] = system: corneal neovascularization (CNV); assay: Alkali burn injury induced CNV in mice; type: in vivo, BALB/c mice; details: SRB-NLC 0.0125-0.05%, fluorescein staining
Method in brief: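 Male BALB/c mice (20–25 g) were anaesthetised with 1% sodium pentobarbital i.p. (80 mg/kg) plus 0.4% oxybuprocaine drops. 2 μL of 0.1 M NaOH on filter paper was applied to the right central cornea for 20 s, then rinsed with 20 mL saline. Groups of 16 received saline, test-compound lipid carrier (0.05, 0.025 or 0.0125%) or dexamethasone drops, 5 μL twice daily for 7 days. On day 7, corneas from three mice per group were fixed in 4% paraformaldehyde for 48 h, paraffin-processed, and 5 µm sagittal sections were H&E stained.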

neovascular corneal area = details: topical solution 0.05 mg/mL SRB and 0.07 mg/mL DMSO; ref Yildirim et al., 2020; cited from earlier work

| Compound | VEGF-A level in corneal tissue vs saline group (VEGF-A) | PDGF-AB level in corneal tissue vs saline group (PDGF-AB) | SRB levels in the aqueous humor (AH) [1] [µg/mL] | Toxic effects on endothelial cells (endothelial cells) | Development of experimental CNV (experimental CNV) | Recovery of corneal epithelial defects after alkali burn injury [2] | Percentage of the neovascular corneal area vs DMSO alone (neovascular corneal area) |
| --- | --- | --- | --- | --- | --- | --- | --- |
| Dexamethasone sodium phosphate | significantly lower | significantly lower | – | – | – | – | – |
| CNC(=O)c1cc(Oc2ccc(NC(=O)Nc3ccc(Cl)c(C(F)(F)F)c3)cc2)ccn1 [SRB, Sorafenib] | – | – | < 0.01 | no toxic effects | significantly reduced the development of experimental CNV | could effectively promote the recovery of corneal epithelial defects | significantly lower |
